Measurements reported in ChEMBL document CHEMBL3227952, “Potential organ- or tumor-imaging agents. 18. Radioiodinated diamines and bisquaternaries” (J Med Chem, 1979).

Tests used:
[1] = test system: Lung; assay: Drug uptake in Sprague-Dawley rat lung at 6.2 to 10.4 uCi, iv after 2 hrs by liquid scintillation counting; assay type: ADME, organism-based; settings: in vivo
[2] = test system: Pancreas; assay: Drug uptake in Sprague-Dawley rat pancreas at 6.2 to 10.4 uCi, iv after 2 hrs by liquid scintillation counting; assay type: ADME, organism-based; settings: in vivo
[3] = test system: Pituitary gland; assay: Drug uptake in Sprague-Dawley rat pituitary at 6.2 to 10.4 uCi, iv after 2 hrs by liquid scintillation counting; assay type: ADME, organism-based; settings: in vivo
[4] = test system: Spleen; assay: Drug uptake in Sprague-Dawley rat spleen at 6.2 to 10.4 uCi, iv after 2 hrs by liquid scintillation counting; assay type: ADME, organism-based; settings: in vivo
[5] = test system: Thyroid gland; assay: Drug uptake in Sprague-Dawley rat thyroid at 6.2 to 10.4 uCi, iv after 2 hrs by liquid scintillation counting; assay type: ADME, organism-based; settings: in vivo
[6] = test system: Testes; assay: Drug uptake in Sprague-Dawley rat testes at 6.2 to 10.4 uCi, iv after 2 hrs by liquid scintillation counting; assay type: ADME, organism-based, Testis; settings: in vivo
[7] = Drug uptake in Sprague-Dawley rat dorsolateral prostate at 6.2 to 10.4 uCi, iv after 2 hrs by liquid scintillation counting; assay type: ADME, organism-based, Prostate gland; settings: in vivo
In short: (§1)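 Adult male rats (200–420 g) given radioiodinated agent, 6.5–7.0 μCi/mg, in 0.10–0.15 mL of 0.1 N HCl. Dosing was by tail vein under ether. Rats were killed by exsanguination, three at 0.5 h and five at 2 h. Organs were rinsed, blotted and weighed, with duplicate samples counted for radioactivity. Results are % administered dose/g, mean ± SEM.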

[8] = Drug uptake in Sprague-Dawley rat ventral prostate at 6.2 to 10.4 uCi, iv after 2 hrs by liquid scintillation counting; assay type: ADME, organism-based, Prostate gland; settings: in vivo
In short: (§2)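 Adult male Sprague-Dawley rats (200–420 g) with free access to food and water. Under ether anesthesia, each received 6.2–10.4 μCi (6.5–7.0 μCi/mg) of tracer in 0.10–0.15 mL of 0.1 N HCl vehicle, iv via the tail vein. Rats were killed by exsanguination at 0.5 h (3 rats) or 2 h (5 rats). Organs were rinsed, blotted and weighed; duplicate samples were counted. Results are % administered dose/g, mean ± SEM.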

[9] = test system: Blood; assay: Drug uptake in Sprague-Dawley rat blood at 6.2 to 10.4 uCi, iv after 2 hrs by liquid scintillation counting; assay type: ADME, organism-based; settings: in vivo; in short: as §1
[10] = test system: Adrenal; assay: Drug uptake in Sprague-Dawley rat adrenal at 6.2 to 10.4 uCi, iv after 0.5 hrs by liquid scintillation counting; assay type: ADME, organism-based, Adrenal gland; settings: in vivo; in short: as §1
[11] = Drug uptake in Sprague-Dawley rat bone marrow at 6.2 to 10.4 uCi, iv after 0.5 hrs by liquid scintillation counting; assay type: ADME, organism-based; settings: in vivo; in short: as §1
[12] = test system: Brain; assay: Drug uptake in Sprague-Dawley rat brain at 6.2 to 10.4 uCi, iv after 0.5 hrs by liquid scintillation counting; assay type: ADME, organism-based; settings: in vivo; in short: as §1
[13] = Drug uptake in Sprague-Dawley rat diaphragm at 6.2 to 10.4 uCi, iv after 0.5 hrs by liquid scintillation counting; assay type: ADME, organism-based; settings: in vivo; in short: as §1
[14] = test system: Duodenum; assay: Drug uptake in Sprague-Dawley rat duodenum at 6.2 to 10.4 uCi, iv after 0.5 hrs by liquid scintillation counting; assay type: ADME, organism-based; settings: in vivo; in short: as §1
[15] = test system: Heart; assay: Drug uptake in Sprague-Dawley rat heart at 6.2 to 10.4 uCi, iv after 0.5 hrs by liquid scintillation counting; assay type: ADME, organism-based; settings: in vivo; in short: as §1
[16] = test system: Kidney; assay: Drug uptake in Sprague-Dawley rat kidney at 6.2 to 10.4 uCi, iv after 0.5 hrs by liquid scintillation counting; assay type: ADME, organism-based; settings: in vivo
[17] = test system: Liver; assay: Drug uptake in Sprague-Dawley rat liver at 6.2 to 10.4 uCi, iv after 0.5 hrs by liquid scintillation counting; assay type: ADME, organism-based; settings: in vivo, in the assay text read “well-scintillation gamma counting” for “liquid scintillation counting”
In short: (§3)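 Three rats were killed at 0.5 h and five at 2 h by exsanguination under ether. Organs were rinsed, blotted and weighed, duplicate samples gamma-counted (87% efficiency), expressed as % administered dose/g, mean ± SEM.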

[18] = test system: Lung; assay: Drug uptake in Sprague-Dawley rat lung at 6.2 to 10.4 uCi, iv after 0.5 hrs by liquid scintillation counting; assay type: ADME, organism-based; settings: in vivo, in the assay text read “well-scintillation gamma counting” for “liquid scintillation counting”; in short: as §3
[19] = test system: Pancreas; assay: Drug uptake in Sprague-Dawley rat pancreas at 6.2 to 10.4 uCi, iv after 0.5 hrs by liquid scintillation counting; assay type: ADME, organism-based; settings: in vivo, in the assay text read “well-scintillation gamma counting” for “liquid scintillation counting”; in short: as §3
[20] = test system: Pituitary gland; assay: Drug uptake in Sprague-Dawley rat pituitary at 6.2 to 10.4 uCi, iv after 0.5 hrs by liquid scintillation counting; assay type: ADME, organism-based; settings: in vivo, in the assay text read “well-scintillation gamma counting” for “liquid scintillation counting”; in short: as §3
[21] = test system: Spleen; assay: Drug uptake in Sprague-Dawley rat spleen at 6.2 to 10.4 uCi, iv after 0.5 hrs by liquid scintillation counting; assay type: ADME, organism-based; settings: in vivo, in the assay text read “well-scintillation gamma counting” for “liquid scintillation counting”; in short: as §3
[22] = test system: Thyroid gland; assay: Drug uptake in Sprague-Dawley rat thyroid at 6.2 to 10.4 uCi, iv after 0.5 hrs by liquid scintillation counting; assay type: ADME, organism-based; settings: in vivo
[23] = test system: Testes; assay: Drug uptake in Sprague-Dawley rat testes at 6.2 to 10.4 uCi, iv after 0.5 hrs by liquid scintillation counting; assay type: ADME, organism-based, Testis; settings: in vivo
[24] = Drug uptake in Sprague-Dawley rat dorsolateral prostate at 6.2 to 10.4 uCi, iv after 0.5 hrs by liquid scintillation counting; assay type: ADME, organism-based, Prostate gland; settings: in vivo; in short: as §1
[25] = Drug uptake in Sprague-Dawley rat ventral prostate at 6.2 to 10.4 uCi, iv after 0.5 hrs by liquid scintillation counting; assay type: ADME, organism-based, Prostate gland; settings: in vivo; in short: as §2
[26] = test system: Blood; assay: Drug uptake in Sprague-Dawley rat blood at 6.2 to 10.4 uCi, iv after 0.5 hrs by liquid scintillation counting; assay type: ADME, organism-based; settings: in vivo; in short: as §1
[27] = test system: Adrenal; assay: Drug uptake in Sprague-Dawley rat adrenal at 6.2 to 10.4 uCi, iv after 2 hrs by liquid scintillation counting; assay type: ADME, organism-based, Adrenal gland; settings: in vivo; in short: as §1
[28] = Drug uptake in Sprague-Dawley rat bone marrow at 6.2 to 10.4 uCi, iv after 2 hrs by liquid scintillation counting; assay type: ADME, organism-based; settings: in vivo; in short: as §1
[29] = test system: Brain; assay: Drug uptake in Sprague-Dawley rat brain at 6.2 to 10.4 uCi, iv after 2 hrs by liquid scintillation counting; assay type: ADME, organism-based; settings: in vivo; in short: as §1
[30] = Drug uptake in Sprague-Dawley rat diaphragm at 6.2 to 10.4 uCi, iv after 2 hrs by liquid scintillation counting; assay type: ADME, organism-based; settings: in vivo; in short: as §1
[31] = test system: Duodenum; assay: Drug uptake in Sprague-Dawley rat duodenum at 6.2 to 10.4 uCi, iv after 2 hrs by liquid scintillation counting; assay type: ADME, organism-based; settings: in vivo; in short: as §1
[32] = test system: Heart; assay: Drug uptake in Sprague-Dawley rat heart at 6.2 to 10.4 uCi, iv after 2 hrs by liquid scintillation counting; assay type: ADME, organism-based; settings: in vivo, in the assay text read “well-scintillation gamma counting” for “liquid scintillation counting”; in short: as §1
[33] = test system: Kidney; assay: Drug uptake in Sprague-Dawley rat kidney at 6.2 to 10.4 uCi, iv after 2 hrs by liquid scintillation counting; assay type: ADME, organism-based; settings: in vivo, in the assay text read “well-scintillation gamma counting” for “liquid scintillation counting”; in short: as §3
[34] = test system: Liver; assay: Drug uptake in Sprague-Dawley rat liver at 6.2 to 10.4 uCi, iv after 2 hrs by liquid scintillation counting; assay type: ADME, organism-based; settings: in vivo, in the assay text read “well-scintillation gamma counting” for “liquid scintillation counting”; in short: as §3

SMILES: NCc1ccc(CN)c([125I])c1
- Drug uptake [1]: 2.261 % ID/g
- Drug uptake [2]: 0.617 % ID/g
- Drug uptake [3]: 0.681 % ID/g
- Drug uptake [4]: 0.988 % ID/g
- Drug uptake [5]: 3.476 % ID/g
- Drug uptake [6]: 0.048 % ID/g
- Drug uptake [7]: 0.436 % ID/g
- Drug uptake [8]: 0.293 % ID/g
- Drug uptake [9]: 0.041 % ID/g
- Drug uptake [10]: 1.732 % ID/g
- Drug uptake [11]: 0.44 % ID/g
- Drug uptake [12]: 0.063 % ID/g
- Drug uptake [13]: 0.38 % ID/g
- Drug uptake [14]: 0.485 % ID/g
- Drug uptake [15]: 0.553 % ID/g
- Drug uptake [16]: 1.926 % ID/g
- Drug uptake [17]: 1.008 % ID/g
- Drug uptake [18]: 2.384 % ID/g
- Drug uptake [19]: 0.657 % ID/g
- Drug uptake [20]: 0.533 % ID/g
- Drug uptake [21]: 0.844 % ID/g
- Drug uptake [22]: 2.457 % ID/g
- Drug uptake [23]: 0.036 % ID/g
- Drug uptake [24]: 0.32 % ID/g
- Drug uptake [25]: 0.296 % ID/g
- Drug uptake [26]: 0.073 % ID/g
- Drug uptake [27]: 1.577 % ID/g
- Drug uptake [28]: 0.682 % ID/g
- Drug uptake [29]: 0.088 % ID/g
- Drug uptake [30]: 0.293 % ID/g
- Drug uptake [31]: 0.343 % ID/g
- Drug uptake [32]: 0.44 % ID/g
- Drug uptake [33]: 1.67 % ID/g
- Drug uptake [34]: 0.949 % ID/g
